Structures are written as SMILES.

Assay [1] deals with Microtubule-associated protein 1 light chain 3 alpha (Homo sapiens, UniProt Q9H492). The experiment in a line: Displacement of sGFP-p62-LIR peptide from human N-terminal SNAP-fused LC3A by time-resolved FRET assay. An outline of the steps: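 HTRF displacement: 10 nM N-terminal SNAP-LC3A labeled with terbium cryptate (donor) and 1 μM p62-LIR-sGFP (acceptor), with compound at varying concentrations in 1% DMSO. Buffer 25 mM HEPES pH 7.5, 150 mM KF, 10% glycerol, 0.1% CHAPS, 5 mM DTT. Incubated 2 h at RT; excitation 340 nm, emission read at 520 and 620 nm. IC50 with SD; Ki calculated.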

Assay [2] has as its target Microtubule-associated protein 1 light chain 3 beta (Homo sapiens, UniProt Q9GZQ8). The experiment in a line: Displacement of sGFP-p62-LIR peptide from human N-terminal SNAP-fused LC3B by time-resolved FRET assay.

`CC(C)CCc1cc(C(=O)Nc2c(O)c3ccc(O)cc3oc2=O)ccc1F`: the IC50 (as a rule, the concentration that gives 50% inhibition) in assay [1] (read-out: IC50) was 107 µM. For the same compound, the Ki (as a rule, the equilibrium dissociation constant of an inhibitor or competing ligand from its target) in assay [1] (read-out: Ki) worked out at 21.8 µM. `CS(=O)(=O)Nc1cccc(C(=O)Nc2c(O)c3ccc(O)cc3oc2=O)c1`: the Ki in assay [1] (read-out: Ki) came to 130 µM. For the compound `CC(C)[C@H](NC(=O)OC(C)(C)C)C(=O)Nc1c(O)c2ccc(O)cc2oc1=O`, the IC50 entry in assay [1] and in assay [2] was “Not Active” each time. Moreover, the Ki entry in assay [1] and in assay [2] was “Not Active” each time. As for `O=C(Nc1c(O)c2ccc(O)cc2oc1=O)c1cccc(SCC2CC2)c1`, the Ki in assay [1] (read-out: Ki) stood at 13 µM. Still for that read-out and setting: the result for `CCCCc1cccc(C(=O)Nc2c(O)c3ccc(O)cc3oc2=O)c1` reads 12 µM; that for `CCCOc1cccc(C(=O)Nc2c(O)c3ccc(O)cc3oc2=O)c1`, 143 µM.

On to `O=C(Nc1c(O)c2ccc(O)cc2oc1=O)c1cccc(OCc2ccccc2)c1`, for which, in assay [1] (read-out: Ki), the Ki came out at 44 µM. Still for that read-out and setting: the result for `CCCCOc1cccc(C(=O)Nc2c(O)c3ccc(O)cc3oc2=O)c1` reads 69 µM. Consider `CC(C)CCc1cccc(C(=O)Nc2c(O)c3ccc(-c4cccc5ccccc45)cc3oc2=O)c1`, for which the half-maximal inhibitory concentration (IC50) in assay [1] (read-out: IC50) was 42.8 µM. Besides, the Ki in assay [1] (read-out: Ki) was found to be 8.8 µM.

Regarding `CC(C)CS(=O)(=O)Nc1cccc(C(=O)Nc2c(O)c3ccc(O)cc3oc2=O)c1`, in assay [1] (read-out: Ki), the Ki came out at 53 µM. On the same count and under the same terms, the same measure for `CC(C)Cc1cccc(C(=O)Nc2c(O)c3ccc(O)cc3oc2=O)c1`: 20 µM.

Take `O=C(Nc1c(O)c2ccc(O)cc2oc1=O)c1cccc(Oc2ccccc2)c1`: in assay [1] (read-out: Ki), the Ki stood at 44 µM. The same measure, in the same setting: the result for `CC(C)Sc1cccc(C(=O)Nc2c(O)c3ccc(O)cc3oc2=O)c1` reads 47 µM.

For the compound `CCn1nccc1-c1ccc2c(O)c(NC(=O)c3cccc(CCC(C)C)c3)c(=O)oc2c1`, in assay [1] (read-out: IC50), the IC50 came to 190 µM. Further, the Ki in assay [1] (read-out: Ki) was determined as 38.9 µM.

On to `CCCC[C@H](NC(=O)OC(C)(C)C)C(=O)Nc1c(O)c2ccc(O)cc2oc1=O`, for which the IC50 in assay [1] (read-out: IC50) and in assay [2] (read-out: IC50) was 668 µM each time. Further, the Ki was 137 µM in assay [1] (read-out: Ki) and “Not Active” in assay [2]. As for `CC(C)CCc1cccc(C(=O)Nc2c(O)c3ccc(NC(=O)CCCC(=O)O)cc3oc2=O)c1`, the IC50 in assay [1] (read-out: IC50) amounted to 229 µM. Also, in assay [1] (read-out: Ki), the Ki was 46.9 µM. In the case of `CC(C)CCc1cccc(C(=O)Nc2c(O)c3ccc(-c4ccnn4Cc4ccccc4)cc3oc2=O)c1`, the IC50 in assay [1] (read-out: IC50) was 813 µM; in assay [2], “Not Active”. In addition, the figures for the Ki in assay [1] (read-out: Ki) and in assay [2] were 167 µM and “Not Active”, respectively. `O=C(Nc1c(O)c2ccc(O)cc2oc1=O)c1cccc(CCC2CC2)c1`: the Ki in assay [1] (read-out: Ki) was 13 µM. Turning to `CC(C)CCc1cccc(C(=O)Nc2c(O)c3ccc(NC(=O)CCC(=O)O)cc3oc2=O)c1`, the IC50 in assay [1] (read-out: IC50) is 217 µM. In assay [1] (read-out: Ki), the Ki came to 44.3 µM. Consider `CC(C)CCc1cccc(C(=O)Nc2c(O)c3ccc(-c4ccccc4-c4ccccc4)cc3oc2=O)c1`, for which the IC50 in assay [1] (read-out: IC50) is 515 µM; in assay [2], “Not Active”. In addition, the figures for the inhibitory constant (Ki) in assay [1] (read-out: Ki) and in assay [2] were 105 µM and “Not Active”, respectively. For the compound `CC(C)C[C@@H](NC(=O)OC(C)(C)C)C(=O)Nc1c(O)c2ccc(O)cc2oc1=O`, in assay [1], the IC50 result was “Not Active” and the Ki entry is “Not Active”. For `CC(C)CCc1cccc(C(=O)Nc2c(O)c3ccc(-c4ccnn4C)cc3oc2=O)c1`, the IC50 in assay [1] (read-out: IC50) turned out to be 219 µM. Also, the Ki in assay [1] (read-out: Ki) was determined as 44.8 µM.

On to `O=C(Nc1c(O)c2ccc(O)cc2oc1=O)c1cccc(OCC2CC2)c1`, for which the results for the Ki in assay [1] (read-out: Ki) and in assay [2] were 137 µM and “Not Active”, respectively. Take `Cc1ccccc1S(=O)(=O)Nc1ccc2c(O)c(NC(=O)c3cccc(CCC(C)C)c3)c(=O)oc2c1`: the IC50 in assay [1] (read-out: IC50) amounted to 76 µM. Moreover, in assay [1] (read-out: Ki), the Ki came out at 15.6 µM. Regarding `COc1ccc(C(=O)Nc2c(O)c3ccc(O)cc3oc2=O)cc1CCC(C)C`, in assay [1] (read-out: IC50), the IC50 stood at 64.4 µM. Also, in assay [1] (read-out: Ki), the Ki amounted to 13.2 µM. On to `CC(C)CCc1cccc(C(=O)Nc2c(O)c3ccc(NS(=O)(=O)CCc4ccccc4)cc3oc2=O)c1`, for which the IC50 in assay [1] (read-out: IC50) was found to be 36.7 µM; in assay [2] (read-out: IC50) it was 66.3 µM. Further, the Ki in assay [1] (read-out: Ki) was found to be 7.5 µM; in assay [2] (read-out: Ki) it was 7.4 µM.

Take `CCOc1cccc(C(=O)Nc2c(O)c3ccc(O)cc3oc2=O)c1`: the figures for the Ki in assay [1] (read-out: Ki) and in assay [2] were 129 µM and “Not Active”, respectively.

As for `CC(=O)Nc1ccc2c(O)c(NC(=O)c3cccc(CCC(C)C)c3)c(=O)oc2c1`, the IC50 in assay [1] (read-out: IC50) was 120 µM. Further, the Ki in assay [1] (read-out: Ki) amounted to 24.6 µM.

Regarding `CCCSc1cccc(C(=O)Nc2c(O)c3ccc(O)cc3oc2=O)c1`, the Ki in assay [1] (read-out: Ki) was 32 µM. As to `CC(C)CCc1cccc(C(=O)Nc2c(O)c3ccc(NS(=O)(=O)Cc4ccccc4)cc3oc2=O)c1`, the IC50 in assay [1] (read-out: IC50) amounted to 73.1 µM. Also, the Ki in assay [1] (read-out: Ki) was found to be 15 µM. As to `CC[C@H](C)[C@H](NC(=O)OC(C)(C)C)C(=O)Nc1c(O)c2ccc(O)cc2oc1=O`, in assay [1], the half-maximal inhibitory concentration (IC50) result is on record as “Not Active” and the Ki entry is recorded as “Not Active”. Besides, in assay [2], the IC50 entry was “Not Active” and the Ki result is “Not Active”. Regarding `CC(C)CSc1cccc(C(=O)Nc2c(O)c3ccc(O)cc3oc2=O)c1`, the Ki in assay [1] (read-out: Ki) is 52 µM.

As for `CC(C)CCc1cccc(C(=O)Nc2c(O)c3ccc(-c4cccc(C(=O)O)c4)cc3oc2=O)c1`, in assay [1] (read-out: IC50), the IC50 came out at 35.3 µM. Besides, the Ki in assay [1] (read-out: Ki) worked out at 7.2 µM. Consider `CC(C)Oc1cccc(C(=O)Nc2c(O)c3ccc(O)cc3oc2=O)c1`, for which the Ki in assay [1] (read-out: Ki) is 103 µM. For `CC(C)CCc1cccc(C(=O)Nc2c(O)c3ccc(NS(=O)(=O)CC(C)C)cc3oc2=O)c1`, the IC50 in assay [1] (read-out: IC50) amounted to 110 µM. Moreover, the Ki in assay [1] (read-out: Ki) came to 22.6 µM. In the case of `CCSc1cccc(C(=O)Nc2c(O)c3ccc(O)cc3oc2=O)c1`, the Ki in assay [1] (read-out: Ki) stood at 42 µM. In the case of `C=CCOc1cccc(C(=O)Nc2c(O)c3ccc(O)cc3oc2=O)c1`, the Ki in assay [1] (read-out: Ki) stood at 20 µM.

Take `CCCS(=O)(=O)Nc1cccc(C(=O)Nc2c(O)c3ccc(O)cc3oc2=O)c1`: the Ki in assay [1] (read-out: Ki) was 144 µM. Take `Cc1ccc(S(=O)(=O)Nc2ccc3c(O)c(NC(=O)c4cccc(CCC(C)C)c4)c(=O)oc3c2)cc1`: in assay [1] (read-out: IC50), the IC50 worked out at 59.9 µM. The Ki in assay [1] (read-out: Ki) stood at 12.3 µM. On the same counts, the results for `CC(C)CCc1ccccc1C(=O)Nc1c(O)c2ccc(O)cc2oc1=O` are 215 µM and 44 µM. On the same counts, the results for `CC(C)CCc1cccc(C(=O)Nc2c(O)c3ccc(NS(=O)(=O)c4cccc5ccccc45)cc3oc2=O)c1` are 31.2 µM and 6.4 µM. In the case of `CCCCSc1cccc(C(=O)Nc2c(O)c3ccc(O)cc3oc2=O)c1`, in assay [1] (read-out: Ki), the Ki is 18 µM.

Consider `CC(C)S(=O)(=O)Nc1cccc(C(=O)Nc2c(O)c3ccc(O)cc3oc2=O)c1`, for which the Ki in assay [1] (read-out: Ki) was 39 µM. Consider `CC(C)CCc1cccc(C(=O)Nc2c(O)c3ccc(-c4ccc(C(=O)O)cc4)cc3oc2=O)c1`, for which, in assay [1] (read-out: IC50), the IC50 was found to be 92.1 µM. In assay [1] (read-out: Ki), the Ki came out at 18.9 µM. The corresponding values for `CC(C)CCc1cccc(C(=O)Nc2c(O)c3ccc(NS(=O)(=O)c4ccccc4)cc3oc2=O)c1` are 85.9 µM and 17.6 µM. For `CCCCCc1cccc(C(=O)Nc2c(O)c3ccc(O)cc3oc2=O)c1`, in assay [1] (read-out: Ki), the Ki worked out at 12 µM.

As for `CCCCS(=O)(=O)Nc1cccc(C(=O)Nc2c(O)c3ccc(O)cc3oc2=O)c1`, in assay [1] (read-out: Ki), the Ki stood at 26 µM. Still for that read-out and setting: the same measure for `CCCc1cccc(C(=O)Nc2c(O)c3ccc(O)cc3oc2=O)c1`: 20 µM. As for `O=C(Nc1c(O)c2ccc(O)cc2oc1=O)c1cccc(CCc2ccccc2)c1`, the Ki in assay [1] (read-out: Ki) is 75 µM.
